An excerpt weighted towards active compounds, which were near 1.7% of everything screened.
AI-2 QS mod – modulates the Vibrio harveyi AI-2 quorum sensing system; Vibrio harveyi JMH597 AI-2 luminescence/OD600 ratio, 9 h; active compounds read low; strain lacks LuxN and CqsS sensors; 0 = neutral-control median; activity change, % at 7.5 µM; hit rate 0.4% among 300,000; in the data active = activity change below about -75%, passing the limit was not always enough; inconclusive = no clear call, values can overlap the other calls;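 note: luminescence divided by OD600 gain over 9 h not by final OD600 alone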
ARNT-TACC3 inh – disruptors of human ARNT/TACC3 interaction | AlphaScreen His-ARNT PAS-B/GST-TACC3 binding, luminescence; TACC3 fragment carries E629A point mutation | inhibition, % at 9.99 µM | hit rate 0.66% among 390,000 | AID 623870;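 active = mean inhibition of replicates at least 50% and at least half of replicates each reaching 50%; inconclusive = half or more replicates reach 50% but mean below 50%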;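 note: 0% = complete ARNT plus TACC3 wells and 100% = ARNT alone without TACC3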
Rce1 inh – blocks yeast Ras-converting enzyme. yeast membranes, quenched prenylated peptide cleavage fluorescence. calls only. Q03530. hit rate 0.27% among 290,000. AID 2563;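 active = fall in fluorescence gain of 50% or more versus controls, with final raw signal at or below 3038400; inconclusive = same 50% fall but final raw signal above 3038400; inactive = fall in fluorescence gain under 50%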;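 note: plate controls were neutral control wells for no effect and wells lacking membranes for full effect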
Target sequence (Q03530 whole entry, looked up): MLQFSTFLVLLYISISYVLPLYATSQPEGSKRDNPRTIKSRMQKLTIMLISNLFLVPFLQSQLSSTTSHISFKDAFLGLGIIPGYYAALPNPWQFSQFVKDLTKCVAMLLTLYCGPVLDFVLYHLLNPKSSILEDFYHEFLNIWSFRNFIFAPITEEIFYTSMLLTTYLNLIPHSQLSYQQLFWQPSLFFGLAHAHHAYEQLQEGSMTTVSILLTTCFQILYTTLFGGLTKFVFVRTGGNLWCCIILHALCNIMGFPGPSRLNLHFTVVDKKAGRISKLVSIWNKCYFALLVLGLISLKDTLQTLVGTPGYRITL
CAL PDZ FP-1 – CAL PDZ (human) peptide binding inhibition | Q9HD26 | purified CAL PDZ, TMR-peptide fluorescence polarization, 1 h | inhibition, % at 24.9 µM | hit rate 0.92% among 300,000 | AID 602252;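 active = mean inhibition of at least 30% with at least half of replicates also reaching 30%; inconclusive = no clear call, values can overlap the other calls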;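 note: 0% = DMSO neutral control and 100% = excess unlabeled competitor peptide PRC23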
CAL PDZ FP-2 – human CAL PDZ-peptide interaction inhibition; Q9HD26; purified CAL PDZ, TMR-peptide fluorescence polarization, 1 h; inhibition, % at 20 µM; hit rate 0.02% among 330,000; AID 504414;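 active = highest replicate inhibition of at least 40%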;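 note: plate controls were DMSO neutral control wells for no effect and unlabeled competitor peptide control wells for full effect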
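material = purified tagged CAL PDZ domain construct (CerCALP) | buffer or medium = sodium phosphate/NaCl buffer pH 7.4 with TCEP, IgG, Thesit | reagent = TMR-labelled reporter peptide T*-PRC34 bound in PDZ groove | incubation = 1 h room-temperature incubation prior to read | measured by = fluorescence polarization (mP) | evaluation = percent inhibition from loss of millipolarization | control set = unlabelled peptide and DMSO controls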
JMH597 growth rt – retest: inhibitors of Vibrio harveyi JMH597 growth; shares compounds with AI-2 QS mod; OD600 absorbance, 9 h; lacks LuxN and CqsS sensors; growth inhibition, % at 7.5 µM; hit rate 1% among 750; AID 2726;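 active = every replicate shows growth inhibition above 50%; inconclusive = at least half, but not all, replicates pass that cutoff; inactive = fewer than half of replicates pass it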
BB721 const-QS lum – retest counter-screen: BB721 constitutive quorum sensing luminescence decrease; hit rate 95% among 750; shares compounds with AI-2 QS mod; Vibrio harveyi BB721 luminescence, 9 h; inhibition, % at 7.5 µM;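 active = inhibition above about 80% in every replicate, not just on average, limit read from the data; inconclusive = at least half of replicates past the limit, but not all; inactive = fewer than half of replicates past the limit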
BB721 growth rt – retest: blocks Vibrio harveyi BB721 growth. shares compounds with AI-2 QS mod. OD600 absorbance, 9 h. growth inhibition, % at 7.5 µM. hit rate 3% among 750. AID 2728;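 active = every replicate shows growth inhibition above 50%; inconclusive = at least half but not all replicates above 50% inhibition; inactive = under half of replicates above 50% inhibition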
AI-2 QS JMH597 – Vibrio harveyi AI-2 signaling luminescence modulation – JMH597 strain, confirmation | shares compounds with AI-2 QS mod | Vibrio harveyi JMH597 AI-2 quorum sensing luminescence, 9 h; luxN and CqsS knockout, AI-2 only | inhibition, % at 7.5 µM | hit rate 97% among 750;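 active = every replicate shows more than 75% inhibition of signal versus neutral control wells; inconclusive = half to three quarters of replicates exceed 75% inhibition; inactive = fewer than half of replicates exceed 75% inhibition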
An asterisk follows results filed as active; i = inactive; ? = inconclusive; . = not tested or not shown; + = active, no number.

SMILES | AI-2 QS mod | ARNT-TACC3 inh | Rce1 inh | CAL PDZ FP-1 | CAL PDZ FP-2 | JMH597 growth rt | BB721 const-QS lum | BB721 growth rt | AI-2 QS JMH597
O=C(NCc1ccc2c(c1)OCO2)c1ccc2c(c1)OCO2 | 1 | -1 | i | 3 | -2 | . | . | . | .
COc1cc(NC(=O)CN2C(=O)NC(c3ccccc3)(c3ccccc3)C2=O)cc(OC)c1 | -89* | 3 | i | -3 | -3 | 36 | 22 | 14 | 44
CN(C(=O)COC(=O)c1ccc([N+](=O)[O-])cc1Cl)C1CCCCC1 | 17 | 7 | i | -2 | -2 | . | . | . | .
CN(C)CC#CCOC(c1ccccc1)c1ccccc1 | 29 | -5 | i | -7 | -2 | . | . | . | .
COc1ccc(-c2cn(Cc3ccc(C(=O)c4ccccc4)cc3)nn2)cc1 | 16 | . | i | . | . | . | . | . | .
OCCCNC(=S)Nc1ccc(Oc2ccccc2)cc1 | 25 | . | i | -4 | -2 | . | . | . | .
O=C(NCCN1CCOCC1)c1ccc2c(c1)N(Cc1c(F)cccc1Cl)C(=O)c1ccccc1S2 | 10 | -6 | i | 7 | -1 | . | . | . | .
Cc1ccc(O)c(CNc2cnc3ccccc3c2)c1 | -97* | 10 | + | -7 | . | -25 | 99* | -22 | 99*
O=C1CCCC2=C1C(c1ccncc1)Nc1ccccc1N2 (centres undefined) | -1 | 7 | i | -2 | 0 | . | . | . | .
COC(=O)C1=CN(Cc2ccc(F)cc2)C=C(C(=O)OC)C1c1cc(OC)c(OC)c(OC)c1 | 10 | -32 | i | -4 | -3 | . | . | . | .
CSCCC1NC(=O)N(CC(=O)Nc2ccc(N3CCCCC3)cc2)C1=O (centres undefined) | -82* | 2 | i | -1 | -1 | -2 | 91* | -11 | 95*
Cc1noc(C)c1NC(=O)Nc1ccc2c(c1)C(=O)N([C@@H](C)CO)C[C@@H](C)[C@@H](CN(C)S(C)(=O)=O)OCCCC[C@@H](C)O2 | . | 1 | . | . | . | . | . | . | .
Clc1ccc(OCc2cc(-c3ccccc3)no2)cc1Cl | ? | 4 | i | -7 | 0 | -16 | 97* | -25 | 98*
CCC(=O)N(C)C[C@H]1[C@@H](c2ccc(C3=CCCCC3)cc2)[C@@H](CO)N1C(=O)CC | . | 0 | . | . | . | . | . | . | .
CN(C)CCCNC(=O)C[C@H]1CC[C@H](NC(=O)Cc2cccnc2)[C@H](CO)O1 | . | 0 | . | . | . | . | . | . | .
CC(C)CSc1ncnc2c1oc1nc3c(cc12)COC(C)(C)C3 | 40 | 5 | i | . | -3 | . | . | . | .
O=C(NCCN1CCOCC1)c1ccc(Cl)c([N+](=O)[O-])c1 | ? | -3 | i | -2 | 0 | 4 | -6 | -16 | 5
CC(C)(C)C(=O)Nc1ccc(S(=O)(=O)NC2=NCCCCC2)cc1 | . | . | . | -5 | -1 | . | . | . | .
O=C(CCc1ccccc1)Nc1ccc(S(=O)(=O)Nc2nccs2)cc1 | -85* | 22 | i | -5 | -1 | 18 | 89* | 8 | 93*
CC(C)(C)c1csc(NC(=O)Cn2cnc3ccccc3c2=O)n1 | -95* | -6 | i | 3 | . | 8 | 97* | -2 | 98*
O=C(Nc1ccc(Oc2cccc3ccccc23)cc1)c1ccco1 | -88* | 0 | i | -4 | -1 | 32 | 95* | 45 | 93*
S=C(NCCCn1ccnc1)Nc1cccc(Cl)c1 | 20 | 42* | i | -18 | -1 | . | . | . | .
CC(=O)c1ccc(NC(=O)C2CC(c3ccc(F)cc3)=NO2)cc1 (centres undefined) | 7 | 1 | i | -4 | 0 | . | . | . | .
Clc1cccc(OCc2nnc(-c3ccccc3Br)o2)c1 | -90* | -30 | i | -5 | 0 | ? | 97* | 82* | 98*
COc1ccc(S(=O)(=O)Nc2ccc(-n3cccc3)cc2)cc1 | -96* | -3 | i | -4 | -2 | -1 | 94* | -50 | 99*
SMILES | AI-2 QS mod | ARNT-TACC3 inh | Rce1 inh | CAL PDZ FP-1 | CAL PDZ FP-2 | JMH597 growth rt | BB721 const-QS lum | BB721 growth rt | AI-2 QS JMH597
Nc1[nH]c(N=NC(=O)c2ccccc2)c2ccccc12 | 6 | -4 | i | . | 0 | . | . | . | .
CCOC(=O)C1=C(C)NC(=S)NC1C (centres undefined) | -82* | . | i | 2 | -3 | 27 | 56 | 31 | 72
Cc1cccc(-c2nnc(NC(=O)c3ccc(Cl)cc3)o2)c1 | 62 | 3 | i | . | -2 | . | . | . | .
CCCNC(=O)C[C@H]1CC[C@H]2[C@H](COc3ccc(NC(=O)c4cccc(OC)c4)cc3C(=O)N2C)O1 | . | 2 | . | . | . | . | . | . | .
Cc1ccc(Nc2nc(N)c3ccccc3n2)cc1Cl | -18 | 1 | i | -1 | -1 | . | . | . | .
COc1ccc(/C=C/C(=O)c2cc(Cl)ccc2O)c(OC)c1 | 15 | 3 | i | 1 | -3 | . | . | . | .
CCCC#Cc1cnc2c(c1)C(=O)N([C@H](C)CO)C[C@@H](C)[C@H](CN(C)S(=O)(=O)c1cccc(OC)c1)O2 | . | 0 | . | . | . | . | . | . | .
CN1CCN(C(=O)c2cc3c(ccc4ccccc43)oc2=O)CC1 | 28 | . | i | 0 | 0 | . | . | . | .
C[C@H](NC(=O)c1ccco1)C(=O)Nc1nc(-c2ccccn2)cs1 | . | 68* | . | -6 | 0 | . | . | . | .
O=C1CS/C(=N\N=C\c2ccco2)N1c1ccccc1 | 17 | 2 | i | 5 | 0 | . | . | . | .
O=C(/C=C/c1cccs1)NCc1ccccc1 | -90* | 7 | i | -1 | -1 | 9 | 97* | 5 | 97*
Cc1ccc(CNC(=O)Nc2cccs2)cc1 | -82* | 2 | i | -2 | . | 15 | 95* | 25 | 95*
O=C1NC(=O)/C(=C/c2ccco2)N1 | . | -6 | . | -3 | 0 | . | . | . | .
CO[C@H]1CN(C)C(=O)c2cc(NC(=O)C3CC3)ccc2OC[C@@H](C)N(Cc2cccc(F)c2)C[C@H]1C | . | -6 | . | . | . | . | . | . | .
Clc1cccc(OCc2nc(-c3ccncc3)no2)c1 | -88* | . | i | 0 | -3 | 10 | 96* | -11 | 97*
CCOC(=O)Nc1nc(C)c(C(=O)c2ccc(Cl)cc2)s1 | 28 | 23 | i | -4 | . | . | . | . | .
CCCOC(=O)c1ccc(NS(=O)(=O)c2cccs2)cc1 | -86* | -2 | i | -2 | 0 | 16 | 89* | -22 | 99*
Cc1ccc(C(=O)OCC(=O)c2c[nH]c3ccccc23)cc1 | -79* | . | i | 1 | -3 | 1 | 77* | 13 | 86*
COCCOC(=O)c1c(NC(=O)COC(=O)c2ccc(C)o2)sc(C(N)=O)c1C | . | -1 | . | 1 | -1 | . | . | . | .
CN(C)C(=O)COc1ncnc2sc(-c3ccccc3)cc12 | -84* | -3 | i | -4 | 0 | 15 | 94* | 13 | 97*
CCOc1ccc(N=C(C)c2ccccc2O)cc1 | 7 | -4 | i | . | -3 | . | . | . | .
